According to ChEMBL document CHEMBL1156310, “Stepwise synthesis of oligonucleotide-peptide conjugates containing guanidinium and lipophilic groups in their 3'-termini” (Bioorg Med Chem Lett, 2010):

Key:
SH-SY5Y [1] = test: Antisense activity in human SH-SY5Y cells assessed as inhibition of luciferase gene expression at 60 nM after 22 hrs by luminometry in the presence of lipofectamine 2000; assay type: functional
Method in brief: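 SH-SY5Y cells cotransfected via Lipofectamine 2000 with Renilla (target) and firefly (internal control) luciferase plasmids plus phosphorothioate ASO derivatives at 60 nM, targeting Renilla mRNA site 21-38; scrambled sequences as controls. Read-out: Renilla luciferase inhibition normalized to firefly.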

SH-SY5Y [2] = test: Cellular uptake in human SH-SY5Y cells at 300 nM after 22 hrs by dual leucifearse reporter assay; assay type: ADME, cell-based; conditions: 0.3 µM
Method in brief: (§1)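 Dual-luciferase plasmids (Renilla target, firefly internal control) transfected into SH-SY5Y; after 3 h, medium replaced with fresh medium containing ASO-peptide conjugates (150, 200, 300 nM) without Lipofectamine 2000. Luciferase activities measured 22 h after transfection; knockdown expressed as inhibition of Renilla expression. Phosphorothioate ASO targets Renilla mRNA 21-38 site.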

SH-SY5Y [3] = test: Antisense activity in human SH-SY5Y cells assessed as inhibition of luciferase gene expression at 300 nM after 22 hrs by luminometry; assay type: functional; set-up: scale not given: the % may be the effect or the level left; method in brief: as §1

SMILES | inhibition at 0.06 µM (SH-SY5Y [1]) [%] | Drug uptake (SH-SY5Y [2]) [%] | Activity (SH-SY5Y [3]) [%]
Cc1cn([C@H]2C[C@H](OP(O)(=S)OC[C@H]3O[C@@H](n4cc(C)c(=O)[nH]c4=O)C[C@@H]3OP(O)(=S)OC[C@H]3O[C@@H](n4cnc5c(=O)[nH]c(N)nc54)[C@H](O)[C@@H]3OP(O)(=S)OC[C@H]3O[C@@H](n4cc(C)c(=O)[nH]c4=O)C[C@@H]3OP(O)(=S)OC[C@H]3O[C@@H](n4cc(C)c(=O)[nH]c4=O)C[C@@H]3OP(O)(=S)OC[C@H]3O[C@@H](n4cc(C)c(=O)[nH]c4=O)C[C@@H]3OP(O)(=S)OC[C@H]3O[C@@H](n4ccc(N)nc4=O)[C@H](O)[C@@H]3OP(O)(=S)OC[C@H]3O[C@@H](n4ccc(N)nc4=O)[C@H](O)[C@@H]3OP(O)(=S)OC[C@H]3O[C@@H](n4cc(C)c(=O)[nH]c4=O)C[C@@H]3OP(O)(=S)OC[C@H]3O[C@@H](n4cc(C)c(=O)[nH]c4=O)C[C@@H]3OP(O)(=S)OC[C@H]3O[C@@H](n4cc(C)c(=O)[nH]c4=O)C[C@@H]3OP(O)(=S)OC[C@H]3O[C@@H](n4cnc5c(=O)[nH]c(N)nc54)[C@H](O)[C@@H]3OP(O)(=S)OC[C@H]3O[C@@H](n4ccc(N)nc4=O)[C@H](O)[C@@H]3O)[C@@H](COP(O)(=S)O[C@H]3[C@@H](O)[C@H](n4ccc(N)nc4=O)O[C@@H]3COP(O)(=S)O[C@H]3C[C@H](n4cc(C)c(=O)[nH]c4=O)O[C@@H]3COP(O)(=S)O[C@H]3[C@@H](O)[C@H](n4cnc5c(=O)[nH]c(N)nc54)O[C@@H]3COP(O)(=S)O[C@H]3[C@@H](O)[C@H](n4cnc5c(=O)[nH]c(N)nc54)O[C@@H]3COP(O)(=S)O[C@H]3[C@@H](O)[C@H](n4cnc5c(N)ncnc54)O[C@@H]3COP(O)(=S)OCCCC(=O)N[C@H](CCCCNC(=N)N)C(=O)N[C@@H](CCCCNC(N)N)C(=O)N[C@H](CCCCNC(=N)N)C(=O)N[C@@H](CCCCNC(=N)N)C(=O)N[C@H](CCCCNC(=N)N)C(=O)N[C@@H](CCCCNC(=N)N)C(=O)N[C@H](CCCCNC(=N)N)C(=O)N[C@@H](CCCCNC(=N)N)C(=O)NCCCCCCO)O2)c(=O)[nH]c1=O (some centres undefined) | 66 | 28 | 28
Cc1cn([C@H]2C[C@H](OP(O)(=S)OC[C@H]3O[C@@H](n4cc(C)c(=O)[nH]c4=O)C[C@@H]3OP(O)(=S)OC[C@H]3O[C@@H](n4cnc5c(=O)[nH]c(N)nc54)[C@H](O)[C@@H]3OP(O)(=S)OC[C@H]3O[C@@H](n4cc(C)c(=O)[nH]c4=O)C[C@@H]3OP(O)(=S)OC[C@H]3O[C@@H](n4cc(C)c(=O)[nH]c4=O)C[C@@H]3OP(O)(=S)OC[C@H]3O[C@@H](n4cc(C)c(=O)[nH]c4=O)C[C@@H]3OP(O)(=S)OC[C@H]3O[C@@H](n4ccc(N)nc4=O)[C@H](O)[C@@H]3OP(O)(=S)OC[C@H]3O[C@@H](n4ccc(N)nc4=O)[C@H](O)[C@@H]3OP(O)(=S)OC[C@H]3O[C@@H](n4cc(C)c(=O)[nH]c4=O)C[C@@H]3OP(O)(=S)OC[C@H]3O[C@@H](n4cc(C)c(=O)[nH]c4=O)C[C@@H]3OP(O)(=S)OC[C@H]3O[C@@H](n4cc(C)c(=O)[nH]c4=O)C[C@@H]3OP(O)(=S)OC[C@H]3O[C@@H](n4cnc5c(=O)[nH]c(N)nc54)[C@H](O)[C@@H]3OP(O)(=S)OC[C@H]3O[C@@H](n4ccc(N)nc4=O)[C@H](O)[C@@H]3O)[C@@H](COP(O)(=S)O[C@H]3[C@@H](O)[C@H](n4ccc(N)nc4=O)O[C@@H]3COP(O)(=S)O[C@H]3C[C@H](n4cc(C)c(=O)[nH]c4=O)O[C@@H]3COP(O)(=S)O[C@H]3[C@@H](O)[C@H](n4cnc5c(=O)[nH]c(N)nc54)O[C@@H]3COP(O)(=S)O[C@H]3[C@@H](O)[C@H](n4cnc5c(=O)[nH]c(N)nc54)O[C@@H]3COP(O)(=S)O[C@H]3[C@@H](O)[C@H](n4cnc5c(N)ncnc54)O[C@@H]3COP(O)(=S)OCCCC(=O)N[C@H](CCCCNC(=N)N)C(=O)N[C@@H](CCCCNC(=N)N)C(=O)NCCCCCCO)O2)c(=O)[nH]c1=O (some centres undefined) | 64 | 18 | –
Cc1cn([C@H]2C[C@H](OP(O)(=S)OC[C@H]3O[C@@H](n4cc(C)c(=O)[nH]c4=O)C[C@@H]3OP(O)(=S)OC[C@H]3O[C@@H](n4cnc5c(=O)[nH]c(N)nc54)[C@H](O)[C@@H]3OP(O)(=S)OC[C@H]3O[C@@H](n4cc(C)c(=O)[nH]c4=O)C[C@@H]3OP(O)(=S)OC[C@H]3O[C@@H](n4cc(C)c(=O)[nH]c4=O)C[C@@H]3OP(O)(=S)OC[C@H]3O[C@@H](n4cc(C)c(=O)[nH]c4=O)C[C@@H]3OP(O)(=S)OC[C@H]3O[C@@H](n4ccc(N)nc4=O)[C@H](O)[C@@H]3OP(O)(=S)OC[C@H]3O[C@@H](n4ccc(N)nc4=O)[C@H](O)[C@@H]3OP(O)(=S)OC[C@H]3O[C@@H](n4cc(C)c(=O)[nH]c4=O)C[C@@H]3OP(O)(=S)OC[C@H]3O[C@@H](n4cc(C)c(=O)[nH]c4=O)C[C@@H]3OP(O)(=S)OC[C@H]3O[C@@H](n4cc(C)c(=O)[nH]c4=O)C[C@@H]3OP(O)(=S)OC[C@H]3O[C@@H](n4cnc5c(=O)[nH]c(N)nc54)[C@H](O)[C@@H]3OP(O)(=S)OC[C@H]3O[C@@H](n4ccc(N)nc4=O)[C@H](O)[C@@H]3O)[C@@H](COP(O)(=S)O[C@H]3[C@@H](O)[C@H](n4ccc(N)nc4=O)O[C@@H]3COP(O)(=S)O[C@H]3C[C@H](n4cc(C)c(=O)[nH]c4=O)O[C@@H]3COP(O)(=S)O[C@H]3[C@@H](O)[C@H](n4cnc5c(=O)[nH]c(N)nc54)O[C@@H]3COP(O)(=S)O[C@H]3[C@@H](O)[C@H](n4cnc5c(=O)[nH]c(N)nc54)O[C@@H]3COP(O)(=S)O[C@H]3[C@@H](O)[C@H](n4cnc5c(N)ncnc54)O[C@@H]3COP(O)(=S)OCCCC(=O)N[C@H](CCCCNC(=N)N)C(=O)N[C@@H](CCCCNC(=N)N)C(=O)N[C@H](CCCCNC(=N)N)C(=O)N[C@@H](CCCCNC(=N)N)C(=O)NCCCCCCO)O2)c(=O)[nH]c1=O (some centres undefined) | 57 | 21 | –
Cc1cn([C@H]2C[C@H](OP(O)(=S)OC[C@H]3O[C@@H](n4cc(C)c(=O)[nH]c4=O)C[C@@H]3OP(O)(=S)OC[C@H]3O[C@@H](n4cnc5c(=O)[nH]c(N)nc54)[C@H](O)[C@@H]3OP(O)(=S)OC[C@H]3O[C@@H](n4cc(C)c(=O)[nH]c4=O)C[C@@H]3OP(O)(=S)OC[C@H]3O[C@@H](n4cc(C)c(=O)[nH]c4=O)C[C@@H]3OP(O)(=S)OC[C@H]3O[C@@H](n4cc(C)c(=O)[nH]c4=O)C[C@@H]3OP(O)(=S)OC[C@H]3O[C@@H](n4ccc(N)nc4=O)[C@H](O)[C@@H]3OP(O)(=S)OC[C@H]3O[C@@H](n4ccc(N)nc4=O)[C@H](O)[C@@H]3OP(O)(=S)OC[C@H]3O[C@@H](n4cc(C)c(=O)[nH]c4=O)C[C@@H]3OP(O)(=S)OC[C@H]3O[C@@H](n4cc(C)c(=O)[nH]c4=O)C[C@@H]3OP(O)(=S)OC[C@H]3O[C@@H](n4cc(C)c(=O)[nH]c4=O)C[C@@H]3OP(O)(=S)OC[C@H]3O[C@@H](n4cnc5c(=O)[nH]c(N)nc54)[C@H](O)[C@@H]3OP(O)(=S)OC[C@H]3O[C@@H](n4ccc(N)nc4=O)[C@H](O)[C@@H]3O)[C@@H](COP(O)(=S)O[C@H]3[C@@H](O)[C@H](n4ccc(N)nc4=O)O[C@@H]3COP(O)(=S)O[C@H]3C[C@H](n4cc(C)c(=O)[nH]c4=O)O[C@@H]3COP(O)(=S)O[C@H]3[C@@H](O)[C@H](n4cnc5c(=O)[nH]c(N)nc54)O[C@@H]3COP(O)(=S)O[C@H]3[C@@H](O)[C@H](n4cnc5c(=O)[nH]c(N)nc54)O[C@@H]3COP(O)(=S)O[C@H]3[C@@H](O)[C@H](n4cnc5c(N)ncnc54)O[C@@H]3COP(O)(=S)OCCCC(=O)N[C@H](CCCCN)C(=O)N[C@@H](CCCCN)C(=O)NCCCCCCO)O2)c(=O)[nH]c1=O (some centres undefined) | 61 | 11 | –
